{"data": "Measured values pooled from the literature", "Pah": "Phenylalanine-4-hydroxylase (Pah, Rattus norvegicus, UniProt P04176)", "VHL": "von Hippel-Lindau disease tumor suppressor (VHL, Homo sapiens, UniProt P40337)", "SULT2A1": "Sulfotransferase 2A1 (SULT2A1, Homo sapiens, UniProt Q06520)", "note": "Lines come from different studies, so protocols differ."}
{"Compound": "C=C(C)[C@@H]1CC[C@]2(C)CC[C@]3(C)[C@H](CC[C@@H]4[C@@]5(C)CC[C@H](O)C(C)(C)[C@@H]5CC[C@]43C)[C@@H]12", "target": "GTPase KRas (KRAS, Homo sapiens, UniProt P01116)", "assay": "binding, ITC", "Kd [µM]": 0.33}
{"Compound": "CCCC[C@H](N)C(=O)O", "target": "Pah", "assay": "binding, fluorescence", "setting": "pH 7.5", "Kd [µM]": 17000}
{"Compound": "Cc1ncsc1-c1ccc(CNC(=O)[C@@H]2C[C@@H](O)CN2C(=O)[C@@H](NC(=O)C2(F)CC2)C(C)(C)C)c(OCCOCCOCCN2CCN(c3cc(-c4ccccc4O)nnc3N)CC2)c1", "target": "VHL", "assay": "binding, SPR", "Kd [µM]": 0.098}
{"Compound": "N[C@@H](Cc1ccccc1)C(=O)O", "target": "Pah", "assay": "binding, fluorescence", "setting": "pH 7.5", "Kd [µM]": 54}
{"Compound": "C[C@]12CC[C@H](O)CC1=CC[C@@H]1[C@@H]2CC[C@]2(C)C(=O)CC[C@@H]12", "target": "SULT2A1", "assay": "binding, fluorescence", "Kd [µM]": 0.29}
{"Compound": "Cc1ncsc1-c1ccc(CNC(=O)[C@@H]2C[C@H](O)CN2C(=O)[C@@H](NC(=O)C2(F)CC2)C(C)(C)C)c(OCCOc2ccc(CN3CCN(c4cc(-c5ccccc5O)nnc4N)CC3)cc2)c1", "target": "VHL", "assay": "binding, SPR", "Kd [µM]": "> 10"}
{"Compound": "CC(=O)N[C@H]1[C@H]([C@H](O)[C@H](O)CO)O[C@@](O[C@H]2[C@@H](O)[C@@H](CO)O[C@@H](O[C@H]3[C@H](O)[C@@H](NC(C)=O)C(O)O[C@@H]3CO)[C@@H]2O)(C(=O)O)C[C@@H]1O (stereo partly shown)", "target": "SIGLEC5 (Homo sapiens, UniProt O15389, C36A)", "assay": "binding, NMR", "Kd [µM]": 7000}
{"Compound": "Cc1cc(Nc2cc3ncccc3c(N[C@@H]3C[C@H]4CC[C@@H](C3)N4CCC#N)n2)n[nH]1", "target": "Serine/threonine-protein kinase DCLK1 (DCLK1, Homo sapiens, UniProt O15075)", "assay": "binding, competition with immobilised ligand", "Kd [µM]": 0.89}
{"Compound": "Cc1ncsc1-c1ccc(CNC(=O)[C@@H]2C[C@H](O)CN2C(=O)[C@@H](NC(=O)C2(F)CC2)C(C)(C)C)c(OCCc2ccc(CN3CCN(c4cc(-c5ccccc5O)nnc4N)CC3)cc2)c1", "target": "VHL", "assay": "binding, SPR", "Kd [µM]": "> 10"}
{"Compound": "NC(=O)[C@H](NNC(=O)c1c[nH]c2ccccc12)c1ccccc1", "target": "GTPase KRas (KRAS, Homo sapiens, UniProt P01116, G12D)", "assay": "binding, MST", "Kd [µM]": 3.5}
{"Compound": "CSCC[C@H](N)C(=O)O", "target": "Pah", "assay": "binding, fluorescence", "setting": "pH 7.5", "Kd [µM]": 24000}
{"Compound": "CCCN1CCN(c2ccc(-c3cncc(Cl)c3N3CCC4(CCNC4=O)CC3)cc2)CC1", "target": "Serine/threonine-protein kinase MRCK beta (CDC42BPB, Homo sapiens, UniProt Q9Y5S2)", "assay": "cell-free assay", "setting": "lysate", "Kd [µM]": 4.03}
{"Compound": "NC(=O)c1ccc[n+]([C@@H]2O[C@H](COP(=O)(O)OP(=O)(O)OC[C@H]3O[C@@H](n4cnc5c(N)ncnc54)[C@H](O)[C@@H]3O)[C@@H](O)[C@H]2O)c1", "target": "mdh (Escherichia coli, UniProt P61889)", "assay": "binding, ITC", "Kd [µM]": 467}
{"Compound": "Nc1ncnc2c1ncn2[C@@H]1O[C@H](COP(=O)(O)O)[C@@H](OP(=O)(O)O)[C@H]1O", "target": "SULT2A1", "assay": "binding, fluorescence", "Kd [µM]": 0.55}
{"Compound": "Cc1cnc(-c2ccc(-c3ccc(NC(=O)Nc4c(F)cc(F)cc4F)cc3F)c3c2C(=O)NC3)[nH]1", "target": "Serine/threonine-protein kinase 24 (STK24, Homo sapiens, UniProt Q9Y6E0)", "assay": "binding, competition with immobilised ligand", "Kd [µM]": 0.024}
{"Compound": "Cc1cc2nc3c(=O)[nH]c(=O)nc-3n(C[C@H](O)[C@H](O)[C@H](O)COP(=O)(O)OP(=O)(O)OC[C@H]3O[C@@H](n4cnc5c(N)ncnc54)[C@H](O)[C@@H]3O)c2cc1C", "target": "Annexin A11 (Homo sapiens, UniProt P50995)", "assay": "binding", "setting": "lysate", "Kd [µM]": 0.055}
